Compound activity (PubChem)
Only some compounds are listed: those with a hit (about 1.8% of all), similar ones and a draw of the others.
EBNA-1 inh = EBNA-1 DNA-binding inhibitors, primary screen, biochemical, fluorescence polarization | AID 1950, 2009 | inhibition, % at 14.8 µM | hit rate 0.34% among 300,000; in the data active = inhibition above about 28%
ZTA DNA inh = ZTA (EBV) inhibition in EBNA-1 counter-screen; ZTA-DNA binding, fluorescence polarization; inhibition, % at 11 µM; hit rate 0.15% among 320,000; P03206; in the data active = inhibition above about 33%
procasp3 activ = activators of human procaspase-3 D3A mutant, primary screen, biochemical, absorbance, PC-3 D3A mutant, single concentration. recombinant procaspase-3 D3A, Ac-DEVD-pNA absorbance 405 nm. activation, % at 8.5 µM. hit rate 0.11% among 330,000. AID 463141, 2010;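 active = activation above the mean of all tested compounds plus 3 SD, cut at about 21% in these data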
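Assay system: Autoprocessing-dead procaspase-3 D3A mutant enzyme; also added: Ac-DEVD-pNA; doses: one concentration, 8.5 µM nominal, 0.8% DMSO; times: 1 h compound preincubation, 2 h substrate hydrolysis at 25 °C; technique: 405 nm absorbance of p-nitroaniline, reads at 0 and 120 min; measure: % activation between DMSO and enzyme-spiked controls; repeats: single replicate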
Apaf-1 inh = inhibitors of human Apaf-1 apoptosome, primary screen, biochemical, DEVD-Rh110 fluorescence, uHTS; Apoptotic protease-activating factor 1 (Homo sapiens), O14727; reconstituted apoptosome caspase-3 activity; inhibition, % at 20 µM; hit rate 0.71% among 330,000; AID 489030, 2010; active = inhibition of at least 40% at 20 µM
Target sequence (O14727 whole entry, looked up): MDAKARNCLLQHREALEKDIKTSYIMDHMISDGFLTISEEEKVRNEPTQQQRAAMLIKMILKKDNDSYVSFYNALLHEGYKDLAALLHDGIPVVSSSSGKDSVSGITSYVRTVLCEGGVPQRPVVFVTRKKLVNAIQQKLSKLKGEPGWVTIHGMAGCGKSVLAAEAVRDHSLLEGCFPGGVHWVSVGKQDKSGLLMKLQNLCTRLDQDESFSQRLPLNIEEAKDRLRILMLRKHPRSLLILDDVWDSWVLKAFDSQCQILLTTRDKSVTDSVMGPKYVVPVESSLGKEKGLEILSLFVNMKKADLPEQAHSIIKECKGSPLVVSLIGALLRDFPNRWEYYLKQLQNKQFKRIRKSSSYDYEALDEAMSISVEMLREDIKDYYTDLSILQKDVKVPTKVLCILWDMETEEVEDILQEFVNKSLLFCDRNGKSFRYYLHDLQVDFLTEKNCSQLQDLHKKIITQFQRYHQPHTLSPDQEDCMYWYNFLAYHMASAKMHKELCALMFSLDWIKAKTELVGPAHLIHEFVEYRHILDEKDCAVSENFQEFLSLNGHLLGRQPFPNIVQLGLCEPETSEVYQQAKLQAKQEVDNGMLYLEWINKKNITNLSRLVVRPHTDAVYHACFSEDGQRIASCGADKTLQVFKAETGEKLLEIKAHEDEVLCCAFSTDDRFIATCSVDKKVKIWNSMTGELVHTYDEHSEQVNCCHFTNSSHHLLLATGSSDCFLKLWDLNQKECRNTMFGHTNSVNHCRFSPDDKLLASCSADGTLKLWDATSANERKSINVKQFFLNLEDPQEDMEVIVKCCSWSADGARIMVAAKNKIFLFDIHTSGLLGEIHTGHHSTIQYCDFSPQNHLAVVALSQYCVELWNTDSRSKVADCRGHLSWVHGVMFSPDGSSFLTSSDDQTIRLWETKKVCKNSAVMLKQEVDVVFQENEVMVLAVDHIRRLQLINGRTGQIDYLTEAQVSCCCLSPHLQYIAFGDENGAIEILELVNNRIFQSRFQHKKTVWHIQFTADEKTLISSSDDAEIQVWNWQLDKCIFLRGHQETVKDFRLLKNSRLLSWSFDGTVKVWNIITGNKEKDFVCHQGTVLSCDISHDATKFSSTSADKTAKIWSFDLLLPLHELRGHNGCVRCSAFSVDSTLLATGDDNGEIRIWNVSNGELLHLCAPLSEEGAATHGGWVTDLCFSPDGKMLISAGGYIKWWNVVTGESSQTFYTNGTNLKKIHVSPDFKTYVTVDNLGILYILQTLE
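Assay system: Apoptosome proteins | Medium: pH 7.5 Hepes buffer with CHAPS, BSA, DTT | Also added: Cytochrome c and DEVD-Rh110 substrate | Times: 30 min plus 50 min, RT | Detection: Rhodamine 110 fluorescence at Ex 480/Em 540 nm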
procasp7 counter = procaspase-7 activators, primary screen, counter-screen for procaspase-3 activator project, biochemical, absorbance, HTS, human; AID 463210, 2010; hit rate 0.093% among 330,000; recombinant procaspase-7, Ac-DEVD-pNA absorbance 405 nm; D23A/D198A/D206A triple mutant, cannot self-cleave; scale: DMSO 0, 5 µM enzyme 100; activation, % at 8.5 µM;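 active = percent activation above the screen-wide mean plus 3 SD, cut at about 25% in these data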
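Replicates: singlicate. Assay system: Procaspase-7 triple mutant (PC-7 D3A). Signal: 405 nm absorbance of p-nitroaniline. Times: 1 h preincubation, 2 h reaction. Buffer or medium: Zinc-free HEPES pH 7.4 with 300 mM NaCl, 0.01% Triton X-100. Also added: DEVD-pNA substrate. Benchmarks: DMSO wells as 0%, DMSO with 5 µM added PC-7 as 100%.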
GSTO1 inh = inhibitors of recombinant GSTO1, primary screen, counter-screen for RBBP9 inhibitor project, biochemical, fluorescence polarization; Glutathione S-transferase omega-1 (Homo sapiens), P78417; activity-based probe fluorescence polarization; inhibition, % at 5.96 µM; hit rate 1.1% among 300,000; AID 1974, 2009;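 active = inhibition above the campaign mean inhibition plus 3 SD, cut at about 35% in these data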
Apaf-1 inh conf2 = Apaf-1 inhibitors, single-dose retest, confirmation, biochemical, fluorescence, DEVD-Rh110, 20 µM; shares compounds with Apaf-1 inh; reconstituted apoptosome, caspase-3 DEVD-Rh110 fluorescence; inhibition, % at 20 µM; hit rate 25% among 1,800;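 active = mean inhibition of at least 40% at 20 µM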
Rh110 interf inh = Rh110 fluorescence interference by putative Apaf-1 inhibitors, confirmation, artefact control for Apaf-1 inhibitor project, biochemical, 20 µM. activation (fluorescence interference), % at 20 µM. shares compounds with Apaf-1 inh. 1,800 tested, under 10 active. quenched caspase reaction;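 active = signal rise of 40% or more at 20 µM, treated as a fluorescence artifact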
Apaf1 inh interf = fluorescence interference of Apaf-1 inhibitor hits, dose response, artefact control for Apaf-1 inhibitor project. shares compounds with Apaf-1 inh. fluorescence interference counterscreen, Apaf-1 assay format. IC50, µM. 460 tested, under 10 active; call rule not given here
Numbers stand for hits; n = inactive; x = not tested or not shown.

SMILES	EBNA-1 inh	ZTA DNA inh	procasp3 activ	Apaf-1 inh	procasp7 counter	GSTO1 inh	Apaf-1 inh conf2	Rh110 interf inh	others
O=C(COc1ccc2c3c(c(=O)oc2c1)CCC3)N1CCN(c2ccc(F)cc2)CC1	n	n	n	42	n	n	n	n
N#CCCn1[nH]c(-c2ccccc2)cc1=O	n	n	n	72	n	39	n	n
COc1ccc(-c2c(C#Cc3ccc(N(C)C)cc3)c3ccccc3n2C)cc1	x	x	n	57	n	x	n	n
Cc1ccsc1C(=O)N(Cc1nnc(-c2ccccc2Cl)o1)C1CC1	n	n	n	n	n	n	x	x
COc1ccc(NC(=O)CSc2nnc(N)s2)cc1S(=O)(=O)N1CCCCC1	x	x	n	n	n	x	x	x
COC(=O)c1c(NC(=O)c2ccc(OC(C)C)cc2)sc2c1CC(C)(C)NC2(C)C	n	n	n	53.4	n	n	n	n
CC(OC(=O)CCOc1ccccc1)C(=O)Nc1ccc(Cl)cn1 (configuration not stated)	n	n	n	n	n	n	x	x
COc1cccc(Oc2ccc(C(F)(F)F)cc2NC(=O)CN2C(=O)NC3(CCCC3)C2=O)c1	x	x	n	n	n	x	x	x
CC[C@@H](C)[C@@H]1CN([C@@H](C)CN2CCC[C@H]2CN2C(N)=NC[C@H]2CC(C)C)C(=N)N1CCc1ccc(Cl)c(Cl)c1	x	x	n	52	n	x	n	n
COc1ccc(NC2=C(NCCO)C(=O)c3ccccc3C2=O)cc1	n	n	n	70	n	44	45	n	Apaf1 inh interf=n
COC(=O)C1=C(C)N(Cc2ccccc2)C(=NCc2cc(OC)c(OC)c(OC)c2)N[C@H]1CCc1ccccc1	x	x	n	48	n	x	n	n
S=C(NCc1ccc2c(c1)OCO2)Nc1ccc2nsnc2c1	n	n	n	62	n	n	n	n
CCN(CC)CCOc1ccc(/C(=C(/Cl)c2ccccc2)c2ccccc2)cc1	n	n	n	65	n	n	n	n
O=C1CC(c2ccc(O)cc2)Oc2cc(O)cc(O)c21 (configuration not stated)	n	n	n	n	n	n	x	x
CCOC(=O)c1ccc2nc(NC(C)=O)sc2c1	n	n	n	x	n	n	x	x
Cc1cc(C)n2nc(CNS(=O)(=O)c3cccc([N+](=O)[O-])c3)nc2n1	n	n	n	n	n	n	x	x
COc1ccc(CN2CCN(C(=O)Cn3nc(C)n4cccc4c3=O)CC2)c(OC)c1OC	n	n	n	n	n	n	x	x
O=[N+]([O-])c1ccc(C=Nc2cccc3ccccc23)s1	n	n	n	68.1	n	n	n	n
CCCCCc1ccc(OCCC[n+]2ccccc2)c(CCCCC)c1	n	n	n	66	n	n	40	n	Apaf1 inh interf=n
O=C(CN1C2CCCC1CC(NC(=O)c1ccco1)C2)Nc1ccccc1 (configuration not stated)	n	n	n	n	n	n	x	x
COc1cc(NC(=O)C2CC(c3ccccc3Cl)=NO2)cc(OC)c1OC (configuration not stated)	n	n	n	n	n	n	x	x
Cc1ccc2[nH]c3c(c2c1)CN(C(=O)CN1CCN(c2cccc(C)c2C)CC1)CC3	n	n	n	43	n	n	n	n
O=C(CCCN1C(=O)/C(=C\c2cccs2)SC1=S)Nc1ccc(O)cc1C(=O)O	n	n	n	n	n	n	x	x
Cc1cccc(CCN2C(N(C)C)=NC[C@@H]2CC(C)C)c1	n	n	n	n	n	n	x	x
COc1ccc(/C=N/Nc2cc(C)nc3ccc(OC)cc23)c(OC)c1	n	n	n	42.7	n	n	n	n
SMILES	EBNA-1 inh	ZTA DNA inh	procasp3 activ	Apaf-1 inh	procasp7 counter	GSTO1 inh	Apaf-1 inh conf2	Rh110 interf inh	others
Cc1cc(C)c(NC(=O)COC(=O)Cc2cccs2)c(C)c1	n	n	n	n	n	n	x	x
CCCCCCSc1cccc(-c2nc3cc(C)ccn3c2NCc2ccccc2)c1	n	n	n	40.3	n	n	n	n
COC(=O)COc1ccc(C(c2c(C)[nH][nH]c2=O)c2c(C)[nH][nH]c2=O)cc1	x	x	x	n	x	x	x	x
NCCCCCc1cn([C@@H](CCC(=O)O)C(=O)NCCCCCCCCCCC(=O)N2CCNCC2)nn1	n	n	n	n	n	n	x	x
O=C(CNS(=O)(=O)c1ccc(Br)s1)NCc1ccccc1	n	n	n	n	n	n	x	x
C[C@H](CO)N1C[C@H](C)[C@@H](CN(C)S(C)(=O)=O)Oc2ccc(NC(=O)Nc3ccccc3)cc2C1=O	x	x	n	n	n	x	x	x
O=C(O)C1CCCCN1C(=O)c1ccc(S(=O)(=O)N2CCCC2)cc1 (configuration not stated)	x	x	x	n	x	x	x	x
Fc1ccc(NC(=S)Nc2cccc3cnccc23)cc1	n	n	n	95	n	n	n	n
CN(C)S(=O)(=O)c1cccc(NC(=O)COC(=O)/C=C/c2ccco2)c1	n	n	n	95	n	n	n	n
COc1cc(S(=O)(=O)N2CCN(Cc3ccccc3)CC2)ccc1Br	n	n	n	n	n	n	x	x
CC1(OC(=O)CCc2ccccc2)C(=O)C=C2C=C(c3ccc(C#N)cc3)N(CC3CC3)C=C2C1=O (configuration not stated)	n	n	n	n	n	n	x	x
COc1ccc2c(-c3ccc(OCCN4CCCCC4)cc3)c(-c3ccccc3OC)sc2c1	x	x	n	60.0	n	x	n	n
CN(C(=O)CSc1nc(C2CC2)n(-c2ccccc2)n1)C1CCS(=O)(=O)C1 (configuration not stated)	x	x	x	n	x	x	x	x
O=C(NC1CCSc2ccccc21)c1cccc(S(=O)(=O)N2CCOCC2)c1 (configuration not stated)	n	n	n	n	n	n	x	x
CCOC(=O)c1nn(-c2ccc(C)c(C)c2)c(=O)c2c(N)scc12	n	n	n	56.3	n	n	41.0	n	Apaf1 inh interf=n
COc1cc(NC(C)CCCN)c2ncccc2c1Oc1ccccc1 (configuration not stated)	n	n	n	70	n	n	n	n
CCOC(=O)C(Cc1ccc(NC(=O)/C(=C/c2ccc(OC(C)=O)cc2)NC(C)=O)cc1)N1C(=O)c2ccccc2C1=O (configuration not stated)	n	n	n	n	n	n	x	x
